High-throughput results (PubChem BioAssay)
Only some compounds are listed: those with a hit (about 2.3% of all), similar ones and a draw of the others.
TRPC4 act = opens the mouse TRPC4 cation channel; AID 2237; B-score at 10 µM; 0.49% of 310,000 active; HEK293 TRPC4beta/mu-opioid, Fluo4 calcium fluorescence; active compounds read high;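 active = B-score above 5 SD of library B-scores, and initial fluorescence ratio not above library mean plus 5 SD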;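 also: positive B-score marks a calcium rise read as TRPC4 activation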
Target sequence (Q9QUQ5 whole entry, looked up): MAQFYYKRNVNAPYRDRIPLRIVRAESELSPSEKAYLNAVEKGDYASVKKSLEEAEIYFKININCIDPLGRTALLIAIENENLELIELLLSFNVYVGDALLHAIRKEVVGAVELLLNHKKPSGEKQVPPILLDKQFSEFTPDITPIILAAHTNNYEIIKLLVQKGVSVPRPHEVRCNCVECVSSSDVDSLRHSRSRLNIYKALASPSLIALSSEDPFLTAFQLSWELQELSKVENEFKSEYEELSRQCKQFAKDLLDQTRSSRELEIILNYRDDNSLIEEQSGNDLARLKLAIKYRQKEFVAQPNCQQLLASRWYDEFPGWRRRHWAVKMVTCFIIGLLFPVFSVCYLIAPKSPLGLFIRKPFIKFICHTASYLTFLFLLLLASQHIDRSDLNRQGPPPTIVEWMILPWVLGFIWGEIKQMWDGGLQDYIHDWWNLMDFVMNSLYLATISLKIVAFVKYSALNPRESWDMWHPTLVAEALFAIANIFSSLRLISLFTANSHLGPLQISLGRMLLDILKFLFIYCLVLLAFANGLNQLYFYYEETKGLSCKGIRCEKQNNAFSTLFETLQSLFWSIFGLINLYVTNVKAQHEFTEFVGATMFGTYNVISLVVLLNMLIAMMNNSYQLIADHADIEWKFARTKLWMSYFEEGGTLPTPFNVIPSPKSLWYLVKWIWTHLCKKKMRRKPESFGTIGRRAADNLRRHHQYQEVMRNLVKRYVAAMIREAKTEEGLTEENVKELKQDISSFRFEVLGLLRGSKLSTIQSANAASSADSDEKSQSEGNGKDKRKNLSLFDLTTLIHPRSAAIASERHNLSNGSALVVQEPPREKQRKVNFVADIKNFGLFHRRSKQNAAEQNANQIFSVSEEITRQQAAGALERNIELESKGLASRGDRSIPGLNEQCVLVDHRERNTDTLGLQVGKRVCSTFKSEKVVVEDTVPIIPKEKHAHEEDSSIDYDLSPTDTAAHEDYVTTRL
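Material: TRPC4beta and mu-opioid receptor HEK293 stable cells | Incubation: 45 min room-temperature Fluo4 loading, 110 s read | Detection: Kinetic Fluo4 calcium fluorescence | Measure: Integrated baseline-normalised fluorescence ratio, converted to per-well B score | Benchmarks: Low control buffer alone, high control maximal DAMGO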
TRPC6 inhibitor = mouse TRPC6 channel inhibition | Q61143 | HEK293-TRPC6, membrane potential dye, ACh-evoked depolarization; active compounds read low | B-score at 10 µM | 1.1% of 310,000 active | AID 2553;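 active = B-score under library mean minus 3 SD, initial fluorescence not abnormally high, positive integrated signal ratio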;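 also: B-score derived from integrated fluorescence ratio over the kinetic read; more negative B-score means stronger inhibition of depolarization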
TRPC6 activator = activates the mouse TRPC6 cation channel | Q61143 | HEK293-TRPC6 membrane potential dye fluorescence; active compounds read high | B-score at 10 µM | 0.13% of 310,000 active;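 active = B-score of the integrated fluorescence ratio above library mean plus 3 SD, and starting fluorescence ratio within library mean plus 5 SD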;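 also: higher score means more depolarization so channel activation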
TRPC4 PAM = TRPC4 (mouse) allosteric potentiation; HEK293 TRPC4beta/mu-opioid, DAMGO EC20, Fluo-4 Ca2+ flux; active compounds read high; B-score at 10 µM; 0.42% of 310,000 active;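 active = B-score of calcium response area above 5 SD of library B-scores, with initial fluorescence ratio within 5 SD of library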
TRPC4 inh = blocks the mouse TRPC4 cation channel; Q9QUQ5; HEK293 TRPC4beta/mu-opioid, DAMGO-evoked Fluo4 calcium flux; active compounds read low; B-score at 10 µM; 0.39% of 300,000 active;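 active = B-score over 3 SD under the library average, no early fluorescence shift, positive overall ratio signal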
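Assay system – HEK293 line stably carrying TRPC4beta and mu-opioid receptor · Doses – single dose · Detection – Fluo4 calcium-dye fluorescence, kinetic read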
TRPC4 spec 2 = mouse TRPC4 off-target activity of TRPC6 inhibitors, second screen. shares compounds with TRPC6 inhibitor. HEK293 TRPC4/MOR, membrane potential dye fluorescence; channel activated by saturating DAMGO dose. inhibition, % at 10 µM. 42% of 920 active;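 active = compounds whose fluorescence signal differed from control wells by over 3 SD, either direction, in both duplicate plates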
TRPC4 spec = selectivity of TRPC6 inhibitors: effect on mouse TRPC4; HEK293 TRPC4/mu-opioid, membrane potential fluorescence; activity change, negative = inhibition, % at 10 µM; shares compounds with TRPC6 inhibitor; 61% of 920 active;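 active = rise or fall in signal beyond 3 SD of buffer-only wells in both replicate plates, either sign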;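 also: integrated kinetic ratio of fluorescence range over baseline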
HEK293 MPD ctr 2-1 = second check of TRPC6 inhibitor effects in parental HEK293 cells; shares compounds with TRPC6 inhibitor; parental HEK293 membrane potential dye fluorescence; maximal acetylcholine challenge after compound addition; signal change vs control, % at 10 µM; 31% of 920 active; AID 2779;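 active = membrane potential signal moving either way by over 3 SD of the maximum-effect control, in both duplicate plates, meaning non-specific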
HEK293 MPD ctr-1 = parental HEK293 nonspecific activity of TRPC6 inhibitors; shares compounds with TRPC6 inhibitor; parental HEK293 membrane potential dye fluorescence; membrane potential signal change, % at 10 µM; 60% of 920 active; AID 2780;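 active = membrane potential signal shifting up or down by more than 3 SD of buffer-only wells, on both duplicate plates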
HEK293 MPD ctr-2 = parental HEK293 nonspecific activity of TRPC6 modulators | shares compounds with TRPC6 inhibitor | membrane potential dye fluorescence | membrane potential signal change, % at 10 µM | 51% of 2,400 active | AID 488924;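 active = membrane potential signal moves up or down beyond 5 SD from buffer-only wells, on both duplicate plates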
HEK293 MPD ctr 2-2 = parental HEK293 nonspecific activity of TRPC6 modulators, second screen. inhibition, % at 10 µM. shares compounds with TRPC6 inhibitor. membrane potential dye fluorescence; after compound, maximal acetylcholine stimulation. 14% of 2,400 active;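 active = membrane potential signal drops by more than 5 SD from the mean control signal, in both duplicate plates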
TRPC4 ctr mod = selectivity of TRPC6 modulators against mouse TRPC4 | shares compounds with TRPC6 inhibitor | HEK293 TRPC4/mu-opioid, membrane potential fluorescence | percent change from control (negative = decrease, positive = increase), % at 10 µM | 69% of 2,400 active;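 active = membrane potential signal moved up or down beyond 5 SD of buffer control wells, in both duplicate plates, actives on both sides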
TRPC4/MOR inh 2 = second selectivity test of TRPC6 modulators against mouse TRPC4. 55% of 2,400 active. inhibition, % at 10 µM. HEK293 TRPC4/mu-opioid, membrane potential dye fluorescence; stimulated with maximal-effect DAMGO. shares compounds with TRPC6 inhibitor;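 active = drop in membrane potential signal beyond 5 SD of the control wells in both duplicate plates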;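 also: TRPC4 counter screen for TRPC6 hits run under conditions tuned for TRPC6 not TRPC4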
TRPC6 block conf = mouse TRPC6 inhibitor confirmation; HEK293-TRPC6, membrane potential dye, ACh-evoked depolarization; 43% of 3,300 active; shares compounds with TRPC6 inhibitor; AID 488960; inhibition, % at 10 µM;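 active = fluorescence ratio falls more than 5 SD below the full-stimulation control mean, in both duplicate runs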;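 also: integrated fluorescence ratio of peak minus minimum over baseline after agonist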
TRPC6 act conf = mouse TRPC6 activator confirmation; shares compounds with TRPC6 inhibitor; HEK293-TRPC6 membrane potential dye fluorescence, FDSS; activation, % at 10 µM; 11% of 2,800 active; AID 488961;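 active = ratio signal rise beyond 5 SD above unstimulated control wells' mean, seen in both duplicate runs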
Large screens that a line does not name were inactive (follow-up assays come after a bar, where shown).

CCC1=Nc2cc(C(=O)N3CCC4(CC3)OCCO4)ccc2Sc2ccccc21	none
C#CC[N+]1(C)[C@@H]2CC[C@H]1CC(OC(=O)C(CO)c1ccccc1)C2 (stereo not given in full)	TRPC6 inhibitor -11 | TRPC4 spec 2 inactive | TRPC4 spec inactive | HEK293 MPD ctr 2-1 -21% | HEK293 MPD ctr-1 inactive | TRPC6 block conf 94% | TRPC6 act conf inactive
O=C(NC1CN2CCC1CC2)c1cc(Cl)c([N+](=O)[O-])c2nc[nH]c12 (stereo not given)	TRPC6 inhibitor -5.9 | HEK293 MPD ctr-2 -218% | HEK293 MPD ctr 2-2 inactive | TRPC4 ctr mod -33% | TRPC4/MOR inh 2 inactive | TRPC6 block conf inactive | TRPC6 act conf inactive
Cc1ccccc1CCNCc1cc2cccc(C)c2[nH]c1=O	TRPC6 inhibitor -11 | TRPC4 spec 2 16% | TRPC4 spec inactive | HEK293 MPD ctr 2-1 inactive | HEK293 MPD ctr-1 0.1% | TRPC6 block conf 94% | TRPC6 act conf inactive
CC[n+]1c(SC)ccc2cc(OC)ccc21	TRPC6 inhibitor -5.2 | HEK293 MPD ctr-2 -206% | HEK293 MPD ctr 2-2 85% | TRPC4 ctr mod -30% | TRPC4/MOR inh 2 54% | TRPC6 block conf 58% | TRPC6 act conf inactive
CCOc1ccccc1-n1c(O)c(C=NCCCn2ccnc2)c(=O)[nH]c1=O	none
O=C(C(=O)N1CCOCC1)c1cn(Cc2ccccc2F)c2ccccc12	none
CNc1ccc2nc3ccccc3[n+](C)c2c1	TRPC6 inhibitor -12 | HEK293 MPD ctr-2 -84% | HEK293 MPD ctr 2-2 162% | TRPC4 ctr mod -48% | TRPC4/MOR inh 2 52% | TRPC6 block conf 86% | TRPC6 act conf inactive
O=C(COc1ccc(Cl)cc1)N(c1ccccc1Cl)C1CN2CCC1CC2 (stereo not given)	TRPC6 inhibitor -5.3 | HEK293 MPD ctr-2 132% | HEK293 MPD ctr 2-2 inactive | TRPC4 ctr mod 26% | TRPC4/MOR inh 2 52% | TRPC6 block conf inactive
CN1CCN(c2ccc3c(c2)S(=O)(=O)c2ccccc2C3=O)CC1	TRPC6 inhibitor -5.3 | HEK293 MPD ctr-2 90% | HEK293 MPD ctr 2-2 inactive | TRPC4 ctr mod -52% | TRPC4/MOR inh 2 32% | TRPC6 block conf inactive | TRPC6 act conf inactive
CC(C)CC12CN3CCN(CC(C3)C1O)C2 (stereo not given)	none
CC(C)Cc1nc(N2CCNCC2)c(C#N)c2c1CCC2	TRPC6 inhibitor -10 | TRPC4 spec 2 34% | TRPC4 spec 6.0% | HEK293 MPD ctr 2-1 inactive | HEK293 MPD ctr-1 14% | TRPC6 block conf 72% | TRPC6 act conf inactive
OC(CN1CCCCC1)c1c[nH]c2ccccc12 (stereo not given)	none
CN[C@@H](C)[C@@H](O)c1ccccc1	none
CN1CCN(c2ccc(N)cc2Cl)CC1	none
C[N+]12CCC(CC1)C(C(O)(c1ccccc1)c1cccs1)C2 (stereo not given)	TRPC6 inhibitor -5.7 | HEK293 MPD ctr-2 inactive | HEK293 MPD ctr 2-2 inactive | TRPC4 ctr mod inactive | TRPC4/MOR inh 2 inactive | TRPC6 block conf 55% | TRPC6 act conf inactive
CN1CCN(c2cccc3c2C(=O)c2ccccc2C3=O)CC1	TRPC6 inhibitor -18, TRPC4 PAM 17 | HEK293 MPD ctr-2 -288% | HEK293 MPD ctr 2-2 82% | TRPC4 ctr mod -53% | TRPC4/MOR inh 2 72% | TRPC6 block conf 80% | TRPC6 act conf inactive
C=CC1CN2CCC1CC2C(OC(C)=O)c1ccnc2ccc(OC)cc12 (stereo not given)	none
CC(CN(C)C1CCN(C)CC1)c1ccccc1 (stereo not given)	none
COc1ccccc1Sc1ccccc1CC(C)N (stereo not given)	TRPC6 inhibitor -5 | HEK293 MPD ctr-2 inactive | HEK293 MPD ctr 2-2 inactive | TRPC4 ctr mod inactive | TRPC4/MOR inh 2 66% | TRPC6 block conf 44% | TRPC6 act conf inactive
C=C(C)[C@H]1CN[C@H](C(=O)O)[C@H]1CC(=O)O	none
CC(Cc1ccccc1Sc1ccc(O)cc1)N(C)C (stereo not given)	TRPC6 inhibitor -6.6 | TRPC4 spec 2 41% | TRPC4 spec 43% | HEK293 MPD ctr 2-1 inactive | HEK293 MPD ctr-1 4.2% | TRPC6 block conf inactive | TRPC6 act conf inactive
CC(Cc1ccccc1Sc1ccccc1)N(C)C (stereo not given)	none
Cn1c(O)c(C(=N)COc2cccc(Cl)c2)c(=O)n(C)c1=O	none
CN(C)CCSC1c2ccccc2CSc2ccccc21 (stereo not given)	TRPC6 inhibitor -6.2 | HEK293 MPD ctr-2 inactive | HEK293 MPD ctr 2-2 78% | TRPC4 ctr mod 11% | TRPC4/MOR inh 2 50% | TRPC6 block conf 74%
COC(=O)C1=C(c2ccc(S(C)(=O)=O)cc2)C[C@@H]2CC[C@H]1N2C(=O)NCc1ccc(C(F)(F)F)cc1	none
C[n+]1c2ccccc2nc2ccc(NCCO)cc21	TRPC6 inhibitor -7.4 | HEK293 MPD ctr-2 -114% | HEK293 MPD ctr 2-2 133% | TRPC4 ctr mod -36% | TRPC4/MOR inh 2 50% | TRPC6 block conf 66% | TRPC6 act conf inactive
CC(C)CC(NC(=O)C1CCCCC1)C(=O)N1CCC2(CC1)OCCO2 (stereo not given)	none
